Measured values from different studies.
Lines come from different studies, so protocols differ.
SLC22A12: Solute carrier family 22 member 12 (SLC22A12, Homo sapiens, UniProt Q96S37)
HDAC7: Histone deacetylase 7 (HDAC7, Homo sapiens, UniProt Q8WUI4)
PLA2G6: 85/88 kDa calcium-independent phospholipase A2 (PLA2G6, Homo sapiens, UniProt O60733)
CSNK1A1: Casein kinase I isoform alpha (CSNK1A1, Homo sapiens, UniProt P48729)
HDAC10: Polyamine deacetylase HDAC10 (HDAC10, Homo sapiens, UniProt Q969S8)

CC(C)C1=CC2=CC(=O)[C@H]3C(C)(C)CCC[C@]3(C)C2=C(O)C1=O (racemic)  IC50 (Farnesyl pyrophosphate synthase (FDPS, Homo sapiens, UniProt P14324); enzyme activity, inhibitor): 0.12 µM
O=C(NS(=O)(=O)c1ccccc1)c1cc2ccccc2n1Cc1ccc(C2CC2)c2ccccc12  IC50 (SLC22A12; transporter uptake, inhibitor, radiometric): 4.09 µM
COc1ccc(N(Cc2csc(-c3ccccc3)n2)C(=O)CCCCCC(=O)NO)cc1  IC50 (HDAC7; enzyme activity, inhibitor): > 10 µM
O=C(CCCCc1ccc(CO)cc1)C(F)(F)F  IC50 (PLA2G6; enzyme activity, inhibitor): 1.1 µM
CCCc1ccn2c(-c3ccncc3)c(-c3ccc(F)cc3)nc2c1  IC50 (CSNK1A1; enzyme activity, inhibitor, ADP detection): 0.97 µM
CCCS(=O)(=O)NC(=O)c1cc2ccccc2n1Cc1ccc(C2CC2)c2ccccc12  IC50 (SLC22A12; transporter uptake, inhibitor, radiometric): 5.56 µM
CN1CCC(CNc2ccc3ncc(-c4cccc(OC(F)(F)F)c4)n3n2)CC1  IC50 (Beta-2 adrenergic receptor (ADRB2, Homo sapiens, UniProt P07550); cAMP, antagonist): 8.31 µM
c1ccc(-c2[nH]ccc2-c2ccnc3ccccc23)nc1  IC50 (CSNK1A1; enzyme activity, inhibitor, ADP detection): > 30 µM
O=CCCCCCCCC(=O)C(F)(F)F  IC50 (PLA2G6; enzyme activity, inhibitor): 41.2 µM
COc1ccc2c(-c3ccncc3)c(-c3ccc(F)cc3)nn2c1  IC50 (CSNK1A1; enzyme activity, inhibitor, ADP detection): 2.4 µM
c1ccc(-c2n[nH]cc2-c2ccncc2)nc1  IC50 (CSNK1A1; enzyme activity, inhibitor, ADP detection): 2.9 µM
CCc1oc2cc(F)c(F)cc2c1C(=O)c1cc(Br)c(O)c(Br)c1  IC50 (SLC22A12; transporter uptake, inhibitor, radiometric; oocytes): 0.245 µM
O=C(O)CCCCCCCC(=O)C(F)(F)F  IC50 (PLA2G6; enzyme activity, inhibitor): 352 µM
CN(CCCCCCNC(=O)CNc1cccc2c1C(=O)N(C1CCC(=O)NC1=O)C2=O)Cc1cn(Cc2ccc(C(=O)NO)cc2)c2ccccc12 (centres unmarked)  IC50 (HDAC10; enzyme activity, inhibitor, fluorescence): 0.007 µM
CC(C)(O)c1coc(S(=O)(=O)NC(=O)c2cc3ccccc3n2Cc2ccc(Br)c3ccccc23)c1  IC50 (SLC22A12; transporter uptake, inhibitor, radiometric): 9.76 µM
CC(=O)N[C@@H](CC(C)C)C(=O)N[C@@H](CC(C)C)C(=O)N[C@H](C=O)CCCNC(=N)N  IC50 (Kallikrein-1 (KLK1, Homo sapiens, UniProt P06870); enzyme activity, inhibitor): 3.9 µM
O=C(NO)c1ccc(Cn2cnc3c(Nc4cccc([N+](=O)[O-])c4)ncnc32)cc1  IC50 (HDAC7; enzyme activity, inhibitor): 0.117 µM
COc1ccc(N(Cc2nc(-c3ccc(F)cc3)cs2)C(=O)CCCCCC(=O)NO)cc1  IC50 (HDAC7; enzyme activity, inhibitor): > 10 µM
O=C(CNc1cccc2c1C(=O)N(C1CCC(=O)NC1=O)C2=O)NCCCCCCN1CCc2c(c3ccccc3n2Cc2ccc(C(=O)NO)cc2)C1 (centres unmarked)  IC50 (HDAC10; enzyme activity, inhibitor, fluorescence): 0.022 µM
Fc1ccc(-c2nn3cc(C(F)(F)F)ccc3c2-c2ccncc2)cc1  IC50 (CSNK1A1; enzyme activity, inhibitor, ADP detection): > 15 µM
c1coc(-c2n[nH]cc2-c2ccnc3ccccc23)c1  IC50 (CSNK1A1; enzyme activity, inhibitor, ADP detection): 3.4 µM
CC(C)(C)c1ccn2nc(-c3ccc(F)cc3)c(-c3ccncc3)c2c1  IC50 (CSNK1A1; enzyme activity, inhibitor, ADP detection): 8.7 µM
Fc1ccc(Cc2[nH]nc(-c3ccccn3)c2-c2ccnc3ccccc23)cc1  IC50 (CSNK1A1; enzyme activity, inhibitor, ADP detection): 11 µM
O=C(NS(=O)(=O)c1ccccc1)c1cc2ccccc2n1Cc1ccc(Br)c2ccccc12  IC50 (SLC22A12; transporter uptake, inhibitor, radiometric): 12 µM
Nc1ncnc2c1ncn2[C@@H]1O[C@H](CSCC[C@H](N)C(=O)O)[C@@H](O)[C@H]1O  IC50 (Histone-lysine N-methyltransferase SETD2 (SETD2, Homo sapiens, UniProt Q9BYW2); enzyme activity, inhibitor): 2.11 µM
O=C1CCC(N2C(=O)c3cccc(NCC(=O)OCCCCc4cn(CCCCCCN5CCc6c(c7ccccc7n6Cc6ccc(C(=O)NO)cc6)C5)nn4)c3C2=O)C(=O)N1 (centres unmarked)  IC50 (HDAC10; enzyme activity, inhibitor, fluorescence): 0.017 µM
Oc1ccc2c(-c3ccncc3)c(-c3ccc(F)cc3)nn2c1  IC50 (CSNK1A1; enzyme activity, inhibitor, ADP detection): 1.6 µM
Oc1ccccc1-c1n[nH]cc1-c1ccnc2ccccc12  IC50 (CSNK1A1; enzyme activity, inhibitor, ADP detection): 3.1 µM
CC(C)NC(=O)COc1cccc(-c2nc(Nc3ccc4[nH]ncc4c3)c3ccccc3n2)c1  IC50 (Solute carrier family 22 member 2 (SLC22A2, Homo sapiens, UniProt O15244); transporter uptake, inhibitor, radiometric; HEK293): > 1 µM
